What was measured:
[1] = Displacement of [3H]-PN200-110 from L-type calcium channel dihydropyridine binding site in Wistar rat cortex homogenate after 60 mins by liquid scintillation spectometric analysis; assay type: tissue-based
In short: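 Competition binding on rat cortex homogenate with (+)-[5-methyl-3H]PN200-110. Compounds are dissolved in DMSO as 10⁻² M stocks and diluted in buffer. Six displacer concentrations are tested, each in triplicate. IC50 is obtained by −log probit analysis and Ki by the Prusoff method. Values are mean ± SEM of 3−5 separate experiments done in triplicate.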

Rattus norvegicus = organism: Rattus norvegicus; test: Displacement of [3H]-PN200-110 from L-type calcium channel dihydropyridine binding site in Wistar rat cortex homogenate at 100 uM after 60 mins by liquid scintillation spectometric analysis relative to control; assay type: tissue-based
In short: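 Binding on rat cortex homogenate using (+)-[5-methyl-3H]PN200-110. The read-out is percent of maximal radioligand displacement at 100 μM test compound. Compounds are made up as 10⁻² M DMSO stocks and diluted in buffer. Values are from 3−5 separate experiments done in triplicate.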

Ileum [2] = test: Relaxant activity in potassium depolarized guinea pig ileum longitudinal smooth muscle assessed as inhibition of calcium-induced contraction; assay type: functional, tissue-based; conditions: Cavia porcellus
In short: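 K⁺-depolarized (80 mM) guinea pig ileum longitudinal smooth muscle is used. Calcium-induced contraction is measured with cumulative compound addition.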

Ileum [3] = test: Relaxant activity in potassium depolarized guinea pig ileum longitudinal smooth muscle assessed as inhibition of calcium-induced contraction at 10^-5 M relative to control; assay type: functional, Cavia porcellus; parameters: scale not given: the % may be the effect or the level left
In short: (§1)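 Guinea pig aortic strips and ileum longitudinal smooth muscle are depolarized with 80 mM K⁺. The read-out is percent inhibition of calcium-induced contraction. Aorta is tested at 10⁻⁴ M and ileum at 10⁻⁵ M.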

Aorta [4] = test: Relaxant activity in potassium depolarized guinea pig aortic strips assessed as inhibition of calcium-induced contraction at 10^-4 M relative to control; assay type: functional, Cavia porcellus; parameters: scale not given: the % may be the effect or the level left; in short: as §1
[5] = Negative chronotropic activity in guinea pig right atrium assessed as decrease in atrial rate; assay type: functional, tissue-based; conditions: Cavia porcellus, Cardiac atrium
In short: (§2)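 Isolated guinea pig atria are used, with left atria driven at 1 Hz. Compounds are added cumulatively. EC50 is derived from log concentration−response curves by Litchfield–Wilcoxon probit analysis, n = 6−7. EC50 is not calculated when the maximal effect is below 50%.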

[6] = Negative chronotropic activity in guinea pig right atrium assessed as decrease in atrial rate at 10^-4 M relative to control; assay type: functional, Cavia porcellus, Cardiac atrium; parameters: scale not given: the % may be the effect or the level left
In short: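 The read-out is decrease in rate of spontaneously beating isolated guinea pig right atrium at 10⁻⁴ M. It is expressed as percent change from control, n = 7−8.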

[7] = Negative inotropic activity in guinea pig left atrium assessed as decrease in developed tension at 10^-6 M relative to control; assay type: functional, Cavia porcellus, Cardiac atrium; parameters: scale not given: the % may be the effect or the level left
[8] = Displacement of [3H]-PN200-110 from L-type calcium channel in Hartley guinea pig ventricular membrane […] after 90 mins; parameters: species or system Cavia porcellus
Cavia porcellus [9] = organism: Cavia porcellus; test: Displacement of [3H]-PN200-110 from L-type calcium channel in Hartley guinea pig ventricular membrane […] after 90 mins relative to control
[10] = Displacement of [3H]-PN200-110 from L-type calcium channel in Hartley guinea pig atrial membrane after 90 mins; assay type: cell membranes, Cavia porcellus, Cardiac atrium
In short: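 Guinea pig atrial membranes are labelled at the 1,4-DHP site with (+)-[5-methyl-3H]PN200-110 at 0.5 nM. Competitor is added over 0.001−100 μM from 10⁻² M DMSO stocks diluted in buffer. Results are given as IC50 and Ki, mean ± SEM. Student's t-test is applied with P<0.001.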

Cavia porcellus [11] = organism: Cavia porcellus; test: Displacement of [3H]-PN200-110 from L-type calcium channel in Hartley guinea pig atrial membrane at 100 uM after 90 mins relative to control; assay type: cell membranes; conditions: Cardiac atrium
HEK293 = test: Displacement of [3H]-PN200-110 from voltage-gated calcium channel subunit alpha Cav1.2a (unknown origin) expressed in HEK293 cells at 100 uM after 90 mins by liquid scintillation counting analysis relative to control; assay type: cell-based; conditions: Homo sapiens
[12] = Negative inotropic activity in guinea pig left atrium assessed as decrease in developed tension at 10^-4 M relative to control; assay type: functional, Cavia porcellus, Cardiac atrium; parameters: scale not given: the % may be the effect or the level left
[13] = Displacement of [3H]-PN200-110 from voltage-gated calcium channel subunit alpha Cav1.2a (unknown origin) expressed in HEK293 cells after 90 mins by liquid scintillation counting analysis; assay type: cell-based, Homo sapiens
In short: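 Intact HEK-293 cells stably transfected with a rabbit Cav1.2a (α1c-a) plasmid are used. They are incubated with 0.5 nM (+)-[5-methyl-3H]PN200-110 plus competitor at 0.001−100 μM, from 10⁻² M DMSO stocks diluted in buffer. IC50 values are given as mean ± SEM.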

Ileum [14] = test: Relaxant activity in potassium depolarized guinea pig ileum longitudinal smooth muscle assessed as inhibition of calcium-induced contraction at 5x10'-6 M relative to control; assay type: functional, Cavia porcellus; parameters: scale not given: the % may be the effect or the level left
Aorta [15] = test: Relaxant activity in potassium depolarized guinea pig aortic strips assessed as inhibition of calcium-induced contraction at 5x10'-5 M relative to control; assay type: functional, Cavia porcellus; parameters: scale not given: the % may be the effect or the level left
[16] = Selectivity ratio of EC50 for negative chronotropic activity in guinea pig right atrium to EC50 for negative inotropic activity in guinea pig left atrium; assay type: functional, Cavia porcellus, Cardiac atrium
[17] = Negative inotropic activity in guinea pig left atrium assessed as decrease in developed tension at 10^-5 M relative to control; assay type: functional, Cavia porcellus, Cardiac atrium; parameters: scale not given: the % may be the effect or the level left
[18] = Negative inotropic activity in guinea pig left atrium assessed as decrease in developed tension; assay type: functional, tissue-based; conditions: Cavia porcellus, Cardiac atrium; in short: as §2
Ileum [19] = test: Relaxant activity in potassium depolarized guinea pig ileum longitudinal smooth muscle assessed as inhibition of calcium-induced contraction at 5x10'-5 M relative to control; assay type: functional, Cavia porcellus; parameters: scale not given: the % may be the effect or the level left
[20] = Negative chronotropic activity in guinea pig right atrium assessed as decrease in atrial rate at 5x10'-5 M relative to control; assay type: functional, Cavia porcellus, Cardiac atrium; parameters: scale not given: the % may be the effect or the level left

| SMILES | IC50 [1] [nM] | Ki [1] [nM] | %max (Rattus norvegicus) [%] | IC50 (Ileum [2]) [nM] | EC50 [5] [nM] | %max (Cavia porcellus [9]) [%] | IC50 [10] [nM] | Ki [10] [nM] | %max (Cavia porcellus [11]) [%] | Activity (Ileum [3]) [%] | Activity (Aorta [4]) [%] | Activity [6] [%] | Activity [7] [%] | %max (HEK293) [%] | further results |
| --- | --- | --- | --- | --- | --- | --- | --- | --- | --- | --- | --- | --- | --- | --- | --- |
| COC(=O)C1=C(C)NC(C)=C(C(=O)OC)C1c1c(C(F)(F)F)nc2sccn12 | 1650 | 520 | 75 | – | – | – | – | – | – | – | – | – | – | – | – |
| COC(=O)C1=C(C)NC(C)=C(C(=O)OC)C1c1c(-c2cc(OC)cc(OC)c2)nc2sccn12 | 1210 | 410 | 79 | – | – | 60 | 250 | 90 | 54 | – | – | – | – | 50 | IC50 [13]: 610 nM; Ki [13]: 190 nM; IC50 [8]: 840 nM; Ki [8]: 310 nM |
| COC(=O)C1=C(C)NC(C)=C(C(=O)OC)C1c1c(-c2cccs2)nc2sc(C)cn12 | – | – | – | 1370 | 40500 | – | – | – | – | – | 9 | 70 | 40 | – | Activity (Ileum [14]): 81% |
| COC(=O)C1=C(C)NC(C)=C(C(=O)OC)C1c1c(-c2ccccn2)nc2sccn12 | – | – | – | 2570 | 24400 | – | – | – | – | 87 | – | 71 | – | – | Activity (Aorta [15]): 28%; Ratio EC50 [16]: 45; Activity [17]: 58%; EC50 [18]: 540 nM |
| COC(=O)C1=C(C)NC(C)=C(C(=O)OC)C1c1c(-c2cccnc2)nc2sccn12 | – | – | – | 3550 | 28400 | – | – | – | – | 91 | 36 | 98 | – | – | Activity [17]: 25% |

The next lines start with results.

| IC50 [1] [nM] | Ki [1] [nM] | %max (Rattus norvegicus) [%] | IC50 (Ileum [2]) [nM] | EC50 [5] [nM] | %max (Cavia porcellus [9]) [%] | IC50 [10] [nM] | Ki [10] [nM] | %max (Cavia porcellus [11]) [%] | SMILES | Activity (Ileum [3]) [%] | Activity (Aorta [4]) [%] | Activity [6] [%] | Activity [7] [%] | %max (HEK293) [%] | further results |
| --- | --- | --- | --- | --- | --- | --- | --- | --- | --- | --- | --- | --- | --- | --- | --- |
| – | – | – | 2810 | 39900 | – | – | – | – | COC(=O)C1=C(C)NC(C)=C(C(=O)OC)C1c1c(-c2ccccn2)nc2sc(C)cn12 | 78 | 13 | 72 | 42 | – | – |
| 990 | 330 | 90 | – | – | 96 | 290 | 90 | 92 | COC(=O)C1=C(C)NC(C)=C(C(=O)OC)C1c1c(-c2cccc(OC)c2)nc2sccn12 | – | – | – | – | < 50 | IC50 [8]: 450 nM; Ki [8]: 160 nM |
| – | – | – | 3520 | 2300 | – | – | – | – | COC(=O)C1=C(C)NC(C)=C(C(=O)OC)C1c1c(-c2ccsc2)nc2sc(C)cn12 | 74 | 6 | 85 | – | – | Activity [12]: 12% |
| 106000 | 34700 | 52 | – | – | – | – | – | – | COC(=O)C1=C(C)NC(C)=C(C(=O)OC)C1c1c(Cl)nc2scc(C)n12 | – | – | – | – | – | – |
| 100 | 59 | 70 | 16000 | 12500 | < 50 | 22 | 4.8 | 52 | COC(=O)C1=C(C)NC(C)=C(C(=O)OC)C1c1c(-c2cccnc2)nc2sc(C)cn12 | – | – | – | 18 | < 50 | Activity (Ileum [19]): 83%; Activity (Aorta [15]): 19%; Activity [20]: 86% |
